What was measured:
Rattus norvegicus [1] = species on record: Rattus norvegicus; test: Effect on pressor activity in vagotomized and ganglion-blocked rat assessed as duration of action; type: functional
Procedure, shortened: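 Single-injection pressor test in vagotomized, ganglion-blocked rats. Duration of action runs from peptide injection until blood pressure returns to control values.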

Rattus norvegicus [2] = species on record: Rattus norvegicus; test: Effect on pressor activity in vagotomized and ganglion-blocked rat relative to angiotensin 2; type: functional
Procedure, shortened: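 Pressor response was measured in vagotomized, ganglion-blocked rats by the single-injection procedure. Activity is expressed as a percentage of the pressor activity of angiotensin II, with n injections per value.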

Rattus norvegicus [3] = species on record: Rattus norvegicus; test: Effect on pressor activity in vagotomized and ganglion-blocked rat assessed as duration of action relative to angiotensin 2; type: functional
Procedure, shortened: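 Vagotomized, ganglion-blocked rats received single injections. Duration of action, timed from injection until blood pressure returns to control levels, is compared against an equipressor dose of angiotensin II given by the same procedure.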

[4] = Stability of the compound assessed as beef pancreas alpha-chymotrypsin-mediated drug degradation up to 3 hrs by TLC analysis; type: ADME, Bos taurus; settings: cattle, isolated protein
Procedure, shortened: (§1)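 Peptide (5 mg) in 0.5 mL of 0.1 mol ammonium acetate buffer, pH 7.5, was incubated at 37 °C with 0.4 mg of thrice-crystallized bovine pancreatic α-chymotrypsin suspended in buffer. The reaction was stopped with acetic acid, the mixture lyophilized, and fragments checked by TLC on cellulose in suitable solvents.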

[5] = Stability of the compound assessed as microsomal leucine aminopeptidase (unknown origin)-mediated liberation of aspartic acid from position 1 after 5 mins by TLC analysis
[6] = Stability of the compound assessed as microsomal leucine aminopeptidase (unknown origin)-mediated liberation of sarcosine, arginine and valine after 2 hrs by TLC analysis; type: ADME, Homo sapiens
Procedure, shortened: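 Peptide (2 mg) in 0.4 mL of 0.5 mol Tris, pH 8.5, plus 0.1 mL of 0.025 mol MnCl2, was incubated at 37 °C with 0.2 mg of microsomal leucine aminopeptidase (25 units/1.83 mg). Acetic acid was added and the mixture lyophilized. Liberated amino acids were detected by TLC and amino acid analysis.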

[7] = Stability of the compound assessed as beef pancreas alpha-chymotrypsin-mediated drug degradation into 2 tetrapeptides after 15 to 20 mins by TLC analysis; type: ADME, Bos taurus; settings: cattle, isolated protein; procedure, shortened: as §1

SMILES | Time (Rattus norvegicus [1]) [min] | Activity (Rattus norvegicus [2]) [%] | Time (Rattus norvegicus [3]) [min] | Stability [4] | Stability [5] | Stability [6] | Stability [7]
CC[C@H](C)[C@@H](CC(=O)N[C@@H](Cc1cnc[nH]1)C(=O)N1CCC[C@H]1C(=O)N[C@@H](Cc1ccccc1)C(=O)O)NC(=O)[C@H](Cc1ccc(O)cc1)NC(=O)[C@@H](NC(=O)[C@H](CCCNC(=N)N)NC(=O)[C@@H](N)CC(=O)O)C(C)C | 6.7 | 2.82 | 6.3 | Stable | Unstable | – | –
CC[C@H](C)[C@H](NC(=O)C[C@H](Cc1ccc(O)cc1)NC(=O)[C@@H](NC(=O)[C@H](CCCNC(=N)N)NC(=O)CNC)C(C)C)C(=O)N[C@@H](Cc1cnc[nH]1)C(=O)N1CCC[C@H]1C(=O)N[C@@H](Cc1ccccc1)C(=O)O | 5.5 | 1.98 | 5.2 | Stable | – | Stable | –
CC[C@H](C)[C@@H](CC(=O)N[C@@H](Cc1cnc[nH]1)C(=O)N1CCC[C@H]1C(=O)N[C@@H](Cc1ccccc1)C(=O)O)NC(=O)[C@H](Cc1ccc(O)cc1)NC(=O)[C@@H](NC(=O)[C@H](CCCNC(=N)N)NC(=O)CNC)C(C)C | 4.7 | 29.2 | 5.3 | Stable | – | Stable | –
CC[C@H](C)[C@H](NC(=O)[C@H](Cc1ccc(O)cc1)NC(=O)[C@@H](NC(=O)[C@H](CCCNC(=N)N)NC(=O)CNC)C(C)C)C(=O)N[C@@H](Cc1cnc[nH]1)C(=O)N1CCC[C@H]1C(=O)N[C@@H](Cc1ccccc1)C(=O)O | – | – | – | – | – | Stable | –
CC[C@H](C)[C@H](NC(=O)[C@H](Cc1ccc(O)cc1)NC(=O)[C@@H](NC(=O)[C@H](CCCNC(=N)N)NC(=O)[C@@H](N)CC(=O)O)C(C)C)C(=O)N[C@@H](Cc1cnc[nH]1)C(=O)N1CCC[C@H]1C(=O)N[C@@H](Cc1ccccc1)C(=O)O [ANGIOTENSIN II] | – | – | – | – | Unstable | – | Unstable

— ChEMBL document CHEMBL3228003, “Synthesis of angiotensin II analogues by incorporating beta-homotyrosine or beta-homoisoleucine residues” (J Med Chem, 1979)
